Published values collected from several papers.
Each line is one published result; the experiments were not run side by side.
Target: Serine/threonine-protein kinase DCLK2 (DCLK2, Homo sapiens, UniProt Q8N568)
One construct used (Q8N568 1-766): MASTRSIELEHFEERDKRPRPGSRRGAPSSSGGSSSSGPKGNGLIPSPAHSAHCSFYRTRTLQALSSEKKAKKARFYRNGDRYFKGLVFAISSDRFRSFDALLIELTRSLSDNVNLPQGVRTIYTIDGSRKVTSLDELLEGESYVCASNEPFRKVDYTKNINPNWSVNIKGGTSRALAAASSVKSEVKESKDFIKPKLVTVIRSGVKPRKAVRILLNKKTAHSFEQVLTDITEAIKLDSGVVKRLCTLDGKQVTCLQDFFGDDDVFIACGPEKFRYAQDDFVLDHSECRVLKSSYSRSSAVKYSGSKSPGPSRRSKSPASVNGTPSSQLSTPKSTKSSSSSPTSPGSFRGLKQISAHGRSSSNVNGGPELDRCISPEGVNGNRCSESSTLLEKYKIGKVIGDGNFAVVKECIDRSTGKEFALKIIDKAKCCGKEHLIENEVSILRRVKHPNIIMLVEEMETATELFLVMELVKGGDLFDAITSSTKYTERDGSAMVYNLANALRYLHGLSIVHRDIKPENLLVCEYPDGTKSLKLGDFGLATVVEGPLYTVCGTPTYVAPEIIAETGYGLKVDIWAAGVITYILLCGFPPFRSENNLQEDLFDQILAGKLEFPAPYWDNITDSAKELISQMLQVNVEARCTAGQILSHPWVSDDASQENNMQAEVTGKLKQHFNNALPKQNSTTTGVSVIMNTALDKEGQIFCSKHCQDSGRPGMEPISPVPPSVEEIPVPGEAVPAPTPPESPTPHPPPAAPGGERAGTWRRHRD

Compound	read-out	mode	technique	concentration	endpoint	result
Nc1ncnc2occ(-c3ccc(NC(=O)Nc4cc(C(F)(F)F)ccc4F)cc3)c12	cell-free assay	inhibitor	–	20 µM	remaining signal	100%
COc1ccc2c(c1)O[C@H](c1ccc(OC)c(OC)c1)C[C@@H]2NC(=O)C1(c2ccc3c(c2)OC(F)(F)O3)CC1	cell-free assay	–	competition with immobilised ligand	1 µM	remaining binding	98%
COc1cc2ncnc(Nc3ccc(Oc4ccccc4)cc3C)c2cc1OC	enzyme activity	inhibitor	–	1 µM	inhibition	1%
CC(C)(O)[C@H]1CC[C@H](Nc2ccc3ncc(-c4cccc(C(F)(F)F)c4)n3n2)CC1	enzyme activity	inhibitor	–	1 µM	remaining activity	95.3%
CNc1cccc2cc(C(=O)Nc3ccc(C(=O)O)cc3)c(=O)[nH]c12	enzyme activity	inhibitor	–	10 µM	inhibition	-1.4%
Cc1ccc(Nc2nccc(N(C)c3ccc4c(C)n(C)nc4c3)n2)cc1S(N)(=O)=O	enzyme activity	inhibitor	–	0.3 µM	inhibition	-2%
Cc1c(NC(=O)c2cc(C(N)=O)nc3cc(F)ccc23)c(C(F)(F)F)nn1Cc1ccc(C(C)(C)C)cc1	cell-free assay	–	competition with immobilised ligand	1 µM	remaining binding	83%
Cc1sc(C(=O)NC2COC2)cc1-n1cc(NC(=O)Nc2c(F)cccc2Cl)cn1	enzyme activity	inhibitor	–	10 µM	remaining activity	107%
Cn1cncc1C1=CN(c2ncnc3[nH]cnc23)CCS1	enzyme activity	inhibitor	radiometric	50 nM	inhibition	12.8%
Cc1ccc(NC(=O)c2ccc(C)c(C(F)(F)F)c2)cc1C#Cc1nn(C2CCC(O)CC2)c2ncnc(N)c12 (stereo not shown)	cell-free assay	–	–	10 µM	remaining signal	102%
Cc1nccc(COC(=O)N2C[C@@H]3[C@@H](CNC(=O)c4ccc5[nH]nnc5c4)[C@@H]3C2)n1	cell-free assay	–	competition with immobilised ligand	1 µM	remaining binding	100%
CCN(CC)CCNC(=O)c1c(C)[nH]c(/C=C2\C(=O)Nc3ccc(F)cc32)c1C	enzyme activity	inhibitor	–	0.3 µM	inhibition	-2%
C[S+]([O-])c1ccc(-c2nc(-c3ccncc3)c(-c3ccc(F)cc3)[nH]2)cc1 (stereo not shown)	cell-free assay	–	–	0.5 µM	remaining signal	99.8%
N#Cc1ccc(Nc2ccc3[nH]c(=O)[nH]c3c2)c(Cl)c1	cell-free assay	–	competition with immobilised ligand	1 µM	remaining binding	100%
Cc1cnc(NC2CCOCC2)nc1-n1cnc(C(=O)NC(CN)c2cc(F)cc(Cl)c2)c1 (stereo not shown)	enzyme activity	inhibitor	radiometric	1 µM	remaining activity	83%
CC/C(=N\NC(=O)NCc1cccc(O)c1)c1ccc(O)c(C)c1O	enzyme activity	inhibitor	–	0.1 µM	inhibition	-8.9%
Cn1nc(C(=O)NCc2ccc(C(=O)O)cc2)cc1-c1ccc2[nH]ccc2c1	cell-free assay	–	competition with immobilised ligand	0.1 µM	remaining binding	92%
CC(C)(C)c1nc(-c2cccc(NS(=O)(=O)c3c(F)cccc3F)c2F)c(-c2ccnc(N)n2)s1	enzyme activity	inhibitor	radiometric	1 µM	remaining activity	77%
CNC(=O)Nc1ccc2c(c1)CC[C@@]21OC(=O)N(CC(=O)N(Cc2ccc(F)cc2)[C@@H](C)C(F)(F)F)C1=O	cell-free assay	–	competition with immobilised ligand	1 µM	remaining binding	70%
CNC(=O)c1cc(Oc2ccc(NC(=O)Nc3ccc(Cl)c(C(F)(F)F)c3)cc2)ccn1	cell-free assay	–	–	0.5 µM	remaining signal	102%
Nc1cnc(N2CCc3cc(S(=O)(=O)Nc4c(F)cc(Cl)cc4F)cc(N4CCCC4=O)c32)nc1	cell-free assay	–	competition with immobilised ligand	1 µM	remaining binding	100%
O=C1Nc2ccc(Cl)cc2C1=Cc1cc(Cl)c(O)c(Cl)c1	cell-free assay	–	–	0.5 µM	remaining signal	98%
